SENP6 block – SENP6 protease inhibition. Q9GZR1. Recombinant SENP6 catalytic domain, aminoluciferin luminescence. inhibition, % at 10 µM. actives 1.8% (n = 330,000). AID 2599;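 active means inhibition above about 50% at the single tested dose, limit read from the data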;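 further: plate controls were DMSO wells with enzyme for no effect and DMSO wells lacking enzyme for full effect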
Target sequence (Q9GZR1 628-1112 limits assumed): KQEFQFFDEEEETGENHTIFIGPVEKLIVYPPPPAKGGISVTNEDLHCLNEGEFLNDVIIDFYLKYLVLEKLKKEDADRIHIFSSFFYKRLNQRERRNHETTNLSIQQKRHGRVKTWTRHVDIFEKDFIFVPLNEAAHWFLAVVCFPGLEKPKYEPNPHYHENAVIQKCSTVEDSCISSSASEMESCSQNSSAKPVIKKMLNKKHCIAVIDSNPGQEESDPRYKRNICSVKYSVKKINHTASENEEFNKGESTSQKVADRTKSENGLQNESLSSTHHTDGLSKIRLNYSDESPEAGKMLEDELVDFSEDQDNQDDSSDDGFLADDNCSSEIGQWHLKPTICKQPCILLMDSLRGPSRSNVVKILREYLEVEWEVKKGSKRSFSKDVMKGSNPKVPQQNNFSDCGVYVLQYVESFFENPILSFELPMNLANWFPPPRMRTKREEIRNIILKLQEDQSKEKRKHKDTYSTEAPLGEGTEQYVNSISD
SENP8 block-1 – SENP8 protease inhibition. inhibition, % at 10 µM. purified SENP8, Z-RLRGG-aminoluciferin cleavage, luminescence. actives 1.2% (n = 330,000). Q96LD8; in the data active means inhibition above about 50%
SENP8 block-2 – inhibitors of human SENP8 protease | Q96LD8 | recombinant SENP8, Nedd8 substrate fluorescence | inhibition, % at 20 µM | actives 0.64% (n = 360,000) | AID 602440; in the data active means inhibition mostly above about 40%, no sharp cut-off; inactive means mostly below about 27%
SENP7 block – SENP7 protease inhibition | recombinant SENP7, Z-RLRGG-aminoluciferin luminescence, 40 min | Q9BQF6 | inhibition, % at 5 µM | actives 1.5% (n = 330,000);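 active means inhibition above about 50% at the single test dose, limit read from the data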;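 further: plate controls were DMSO with enzyme for no effect and no enzyme buffer wells for full effect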
HSP90 inh – HSP90 refolding inhibition in rabbit reticulocyte lysate | luciferase refolding luminescence, 3 h | inhibition, % at 5.6 µM | actives 0.91% (n = 290,000) | AID 1789;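 active means inhibition above the screen-wide mean plus 3 SD, computed separately per campaign, cut at about 16% in these data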;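 further: 0% = DMSO wells and 100% = 60 µM geldanamycin wells; inhibitors lower the luminescence because luciferase stays unfolded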
SENP1 inh – SENP1 (human) catalytic domain inhibition. recombinant SENP1 catalytic domain, CyPet-SUMO1-YPet FRET cleavage. actives 0.21% (n = 360,000). AID 624204. inhibition, % at 10 µM. Q9P0U3;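 active means inhibition at least 30% at 10 µM, raw YFP signal under a set limit, fluorescence ratio 0.5 to 1.5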;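 further: 0% = enzyme with DMSO and 100% = no enzyme wells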
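Assay system: hSENP1 catalytic domain, recombinant. Amount: SENP1 enzyme, 20 pM final. Schedule: 50 min reaction, RT, dark. Technique: FRET, CFP and YFP emission. Control set: no-enzyme wells low, DMSO-plus-enzyme wells high control.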
Active calls of the source: *; / = not tested or not shown. The list is not random: actives were taken first. Their share in the collection is about 2.9%.

SMILES | SENP6 block | SENP8 block-1 | SENP8 block-2 | SENP7 block | HSP90 inh | SENP1 inh
Cc1oc(-c2cccs2)nc1CNC[C@H]1O[C@@H](n2cnc3c(N)ncnc32)[C@H](O)[C@@H]1O | 22 | 4 | -22 | 0 | / | -1
CC1=C(C(=O)c2ccccc2)C(c2ccc(N3CCOCC3)cc2)NC(=O)N1 (stereo not given) | -17 | -2 | -1 | 1 | -1 | 74*
COc1ccc(-c2ccc(NCCN3CCOCC3)nn2)cc1OC | -9 | -8 | -5 | 7 | -2 | 0
O=C1C(Cc2ccc3[nH]ccc3c2)NC(=S)N1c1ccccc1 (stereo not given) | -16 | 1 | 9 | 1 | 7 | -53
Cc1nn(-c2ccccc2)c2c1C(c1ccccc1)C(C#N)=C(N)O2 (stereo not given) | 46 | 4 | 2 | 52* | 6 | 0
O=C1NC(=O)C(=C2CCOC2=O)N1 | / | / | 16 | / | / | 1
CN(C)c1ccc2nc3ccc(=[N+](C)C)cc-3sc2c1 | 32 | 34 | 66* | 16 | 15 | 5
COC(=O)c1ccc(NC(=O)c2ccc(NS(=O)(=O)c3cccc4cccnc34)cc2)cc1 | -34 | 0 | 15 | -1 | 17* | 0
Cc1ccc(S(=O)(=O)c2nc(Cc3ccccc3)oc2N2CCOCC2)cc1 | -1 | 3 | -2 | -7 | / | 2
O=C(Nc1ccc([N+](=O)[O-])cc1)C(=O)Nc1cccc(C(=O)O)c1 | 99* | 97* | 5 | 99* | 78* | 1
CC(=O)Nc1cccc(NC(=S)Nc2cccc3ccccc23)c1 | 45 | 24 | -467 | 22 | 6 | -22
O=C(NCC(F)(F)F)c1ccc(S(=O)(=O)N2CCN(C(=O)C3CCCO3)CC2)cc1 (stereo not given) | 18 | 6 | -2 | 4 | / | 0
COc1ccc(C(c2c(C)n(C)n(-c3ccccc3)c2=O)c2c(C)n(C)n(-c3ccccc3)c2=O)cc1OC | -15 | 5 | 11 | 6 | 1 | -1
O=C(Nc1ccc(N2CCCC2)cc1)C(Cl)c1ccccc1 (stereo not given) | 66* | 34 | 38 | -1 | -2 | 12
N#C/C(=C\c1ccc(Cl)c([N+](=O)[O-])c1)c1ccccn1 | 4 | -7 | 10 | -6 | 1 | 1
O=C(Nc1nccs1)c1cc(-c2ccccc2)nn1-c1ccccc1 | 7 | -5 | -62 | 1 | 5 | -1
Cc1ccccc1-c1noc(-c2ccccc2C(=O)O)n1 | 8 | -7 | 10 | 3 | -5 | 1
CC(=O)CC(=O)Nc1ccc(Cl)cn1 | -9 | -11 | 5 | -8 | 3 | -1
Cc1ccc(/C=C2\SC(=S)N(CCCC(=O)Nc3cccc(C(=O)O)c3)C2=O)cc1 | 91* | 87* | 34 | 61* | 2 | 3
Cc1ccc(O)c(N=CC2=C(O)c3ccccc3C2=O)c1 | 46 | 22 | 84* | 29 | 11 | 42*
CC(=O)Nc1nc(-c2ccc(Cl)cc2)ns1 | 55* | 35 | -7 | 13 | -9 | -11
O=C(O)c1ccc(N/N=C/C=C/c2ccccc2)cc1 | 98* | 95* | -216 | 92* | 7 | -32
CCCCC(OC(=O)CN1C(=O)COc2ccccc21)C(=O)NC1CCCCC1 (stereo not given) | 9 | 6 | 21 | -6 | -2 | -1
Cc1cc(C)c(C(=O)CC(=O)c2ccccc2Cl)c(O)c1 | -6 | 5 | 14 | -4 | 3 | 0
Fc1cccc(F)c1/C=C/c1ccc2ccccc2n1 | 39 | 40 | -50 | 5 | 1 | -5
SMILES | SENP6 block | SENP8 block-1 | SENP8 block-2 | SENP7 block | HSP90 inh | SENP1 inh
COc1cccc2c1C(=O)c1c(O)c3c(c(O)c1C2=O)C[C@@](O)(C(=O)CO)C[C@@H]3O[C@H]1C[C@H](N)[C@@H](O)[C@H](C)O1 | 9 | 5 | 52* | 10 | / | 97
CCOc1ccc(CCNC(=O)c2ccc3c(=O)[nH]c4c(C(=O)NC(C)C)sc(=S)n4c3c2)cc1 | 3 | 0 | 9 | 4 | -1 | 48*
O=C(NCCc1ccc(Cl)cc1)c1cc(S(=O)(=O)N2CCCCC2)c[nH]1 | -3 | -3 | 9 | 18 | 38* | 1
CC1=CC(=C2C(=O)c3ccccc3C2=O)C=C(C)O1 | 19 | 10 | 11 | 34 | -1 | -8
COc1cc(S(=O)(=O)n2cnc3ccccc32)ccc1Br | 12 | -7 | 3 | -6 | -2 | 4
Cc1cccc(Nc2nn3c(=O)c4ccccc4nc3s2)c1 | -3 | -11 | -23 | -5 | -2 | 0
COc1ccc(C)cc1NC(=O)Nc1cccc(C(=O)O)c1 | -30 | -11 | -8 | -3 | 2 | 5
CC(=O)c1ccc(NC(=S)Nc2cccc3cnccc23)cc1 | 87* | 92* | -318 | 61* | 11 | -16
O=c1cc(-c2ccc(F)cc2)[nH][nH]1 | -1 | -6 | 28 | 6 | 17* | 3
Cc1ccc(C(=O)Nc2ncc([N+](=O)[O-])s2)cc1 | / | / | 20 | / | 80* | -56
Cc1c(N/N=C(\C#N)C(=O)c2ccccc2)c(=O)n(-c2ccccc2)n1C | / | / | 40* | / | -1 | -5
N#C/C(=N/Nc1ccccc1[N+](=O)[O-])C(N)=S | -13 | -11 | 45* | 12 | 13 | 3
COCC(=O)OC1CCn2c1nc1c2C(=O)C(C)=C(NC(C)=O)C1=O (stereo not given) | / | / | 96* | / | / | 2
Nc1nonc1-c1noc(COc2ccccc2Cl)n1 | 35 | 8 | 28 | 28 | 4 | -79
CC1=NN(c2nc(-c3ccc(C)cc3)cs2)C(=O)C1N=Nc1cccc(O)c1 (stereo not given) | -7 | 8 | 36* | -2 | 3 | 4
Cc1ccc(C(NC(=O)C(C)C)c2cc([N+](=O)[O-])c3cccnc3c2O)cc1 (stereo not given) | 2 | 1 | 55* | -5 | 5 | -4
COc1cccc2cc(-c3ccccc3)c(=O)oc12 | 42 | 66* | -74 | 75* | -3 | 1
CC1(OC(=O)c2cccs2)C(=O)C=C2C=C3CCCN3C=C2C1=O (stereo not given) | -21 | -3 | 59* | 9 | / | -10
CCn1cc(/C=C(\NC(=O)c2ccccc2F)C(=O)N2CCN(C)CC2)c2ccccc21 | / | / | 10 | / | / | -3
CC(=O)N(CN1C(=O)c2ccccc2C1=O)c1cccc(C)c1 | -10 | -1 | 15 | -6 | 4 | 1
CCc1nc2c(OCCn3cccc3)cccn2c1N(C)C(=O)c1ccc(OC)cc1 | / | / | 12 | / | / | -2
Cc1cccc(C(=O)O/N=C(\N)c2cccc([N+](=O)[O-])c2)c1 | 29 | 2 | 12 | 22 | -1 | 2
Cc1ccc(N=c2c([N+](=O)[O-])nn(-c3ccc4c(c3)OCCO4)n2O)c(Cl)c1 | 1 | 8 | / | 5 | 17* | /
COc1cc(NC(=S)N2CCCC2)cc(OC)c1 | 0 | 6 | 7 | 0 | 17* | 3
CCN(CC)c1ccc(/C=N/N2C(=O)c3ccccc3C2=O)c(O)c1 | 1 | -16 | -1 | -2 | -6 | -29
